Assay results from ChEMBL document CHEMBL1158358, “Synthesis, antimicrobial and cytotoxic activities of some 5-arylidene-4-thioxo-thiazolidine-2-ones” (Eur J Med Chem, 2009).
Converted amounts (≈) assume the structure as drawn.

Legend:
Format in all cases: functional
Enterococcus faecalis [1] = assay: Antimicrobial activity against Enterococcus faecalis UFPEDA 138 after 20 hrs by twofold serial dilution technique; settings: UFPEDA 138, 20 h
Method in brief: (§1)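 MIC was determined by twofold serial dilution. Bacteria were tested in plates at 10⁵ CFU/plate and read after 20 h. C. albicans was tested in tubes at 10³ CFU/tube and read after 48 h. All incubations were at 35 °C. Medium plus DMSO served as the negative control.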

Pseudomonas aeruginosa = assay: Antimicrobial activity against Pseudomonas aeruginosa UFPEDA 39 at 300 ug/disk after 24 hrs by disk diffusion method; settings: UFPEDA 39, 24 h, read-out: IZ
Method in brief: (§2)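 Preliminary screen by disk diffusion. Paper disks (6 mm) holding 300 µg of compound were placed on agar plates inoculated with a standardized microbial suspension. DMSO-only disks served as negative controls. A mean inhibition zone below 7 mm was scored as no sensitivity. Values are means, n = 3.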

Staphylococcus aureus [2] = assay: Antimicrobial activity against Staphylococcus aureus UFPEDA 01 at 300 ug/disk after 24 hrs by disk diffusion method; settings: UFPEDA 01, 24 h, read-out: IZ; method in brief: as §2
Candida albicans [3] = assay: Antimicrobial activity against Candida albicans UFPEDA 1007 after 48 hrs by twofold serial dilution technique; settings: UFPEDA 1007, 48 h; method in brief: as §1
Escherichia coli = assay: Antimicrobial activity against Escherichia coli UFPEDA 224 at 300 ug/disk after 24 hrs by disk diffusion method; settings: UFPEDA 224, 24 h, read-out: IZ; method in brief: as §2
Bacillus subtilis [4] = assay: Antimicrobial activity against Bacillus subtilis UFPEDA 16 after 20 hrs by twofold serial dilution technique; settings: UFPEDA 16, 20 h; method in brief: as §1
Staphylococcus aureus [5] = assay: Antimicrobial activity against multidrug-resistant Staphylococcus aureus H.C. 21141 isolate after 20 hrs by twofold serial dilution technique; settings: H.C. 21141, 20 h
Method in brief: (§3)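 Twofold serial dilution MIC in agar plates against Gram-positive strains and multidrug-resistant clinical isolates. Inoculum applied was 10⁵ CFU/plate. Plates with culture medium plus DMSO served as negative control. MIC was read after incubation at 35 °C for 20 h.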

Staphylococcus aureus [6] = assay: Antimicrobial activity against multidrug-resistant Staphylococcus aureus H.C. 20981 isolate after 20 hrs by twofold serial dilution technique; settings: H.C. 20981, 20 h; method in brief: as §3
[7] = tested on: Mycolicibacterium smegmatis; assay: Antimicrobial activity against Mycobacterium smegmatis UFPEDA 71 at 300 ug/disk after 24 hrs by disk diffusion method; settings: UFPEDA 71, 24 h, read-out: IZ; method in brief: as §2
Staphylococcus aureus [8] = assay: Antimicrobial activity against multidrug-resistant Staphylococcus aureus H.C. 20905 isolate after 20 hrs by twofold serial dilution technique; settings: H.C. 20905, 20 h; method in brief: as §3
Micrococcus luteus [9] = assay: Antimicrobial activity against Micrococcus luteus UFPEDA 06 at 300 ug/disk after 24 hrs by disk diffusion method; settings: UFPEDA 06, 24 h, read-out: IZ; method in brief: as §2
Enterococcus faecalis [10] = assay: Antimicrobial activity against multidrug-resistant Enterococcus faecalis H.C. 24962 isolate after 20 hrs by twofold serial dilution technique; settings: H.C. 24962, 20 h; method in brief: as §3
Bacillus subtilis [11] = assay: Antimicrobial activity against Bacillus subtilis UFPEDA 16 at 300 ug/disk after 24 hrs by disk diffusion method; settings: UFPEDA 16, 24 h, read-out: IZ; method in brief: as §2
Staphylococcus [12] = assay: Antimicrobial activity against coagulase-negative Staphylococcus H.A.M. 278 isolate after 20 hrs by twofold serial dilution technique; settings: H.A.M. 278, 20 h; method in brief: as §1
Staphylococcus aureus [13] = assay: Antimicrobial activity against Staphylococcus aureus UFPEDA 01 after 20 hrs by twofold serial dilution technique; settings: UFPEDA 01, 20 h; method in brief: as §3
Enterococcus faecalis [14] = assay: Antimicrobial activity against multidrug-resistant Enterococcus faecalis H.C. 21944 isolate after 20 hrs by twofold serial dilution technique; settings: H.C. 21944, 20 h; method in brief: as §3
Staphylococcus aureus [15] = assay: Antimicrobial activity against multidrug-resistant Staphylococcus aureus H.C. 21036 isolate after 20 hrs by twofold serial dilution technique; settings: H.C. 21036, 20 h; method in brief: as §3
Enterococcus faecalis [16] = assay: Antimicrobial activity against Enterococcus faecalis UFPEDA 138 at 300 ug/disk after 24 hrs by disk diffusion method; settings: UFPEDA 138, 24 h, read-out: IZ; method in brief: as §2
Serratia marcescens = assay: Antimicrobial activity against Serratia marcescens UFPEDA 398 at 300 ug/disk after 24 hrs by disk diffusion method; settings: UFPEDA 398, 24 h, read-out: IZ; method in brief: as §2
Staphylococcus aureus [17] = assay: Antimicrobial activity against multidrug-resistant Staphylococcus aureus H.C. 20489 isolate after 20 hrs by twofold serial dilution technique; settings: H.C. 20489, 20 h; method in brief: as §3
Staphylococcus aureus [18] = assay: Antimicrobial activity against multidrug-resistant Staphylococcus aureus H.C. 20794 isolate after 20 hrs by twofold serial dilution technique; settings: H.C. 20794, 20 h; method in brief: as §3
Enterococcus faecalis [19] = assay: Antimicrobial activity against multidrug-resistant Enterococcus faecalis H.C. 24708 isolate after 20 hrs by twofold serial dilution technique; settings: H.C. 24708, 20 h; method in brief: as §3
Candida albicans [20] = assay: Antimicrobial activity against Candida albicans UFPEDA 1007 at 300 ug/disk after 48 hrs by disk diffusion method; settings: UFPEDA 1007, 48 h, read-out: IZ; method in brief: as §2
[21] = tested on: Mycolicibacterium smegmatis; assay: Antimicrobial activity against Mycobacterium smegmatis UFPEDA 71 after 20 hrs by twofold serial dilution technique; settings: UFPEDA 71, 20 h; method in brief: as §1
Micrococcus luteus [22] = assay: Antimicrobial activity against Micrococcus luteus UFPEDA 06 after 20 hrs by twofold serial dilution technique; settings: UFPEDA 06, 20 h; method in brief: as §1
Staphylococcus [23] = assay: Antimicrobial activity against coagulase-negative Staphylococcus H.A.M. 338 isolate after 20 hrs by twofold serial dilution technique; settings: H.A.M. 338, 20 h; method in brief: as §1
Enterococcus faecalis [24] = assay: Antimicrobial activity against multidrug-resistant Enterococcus faecalis H.C. 21752 isolate after 20 hrs by twofold serial dilution technique; settings: H.C. 21752, 20 h; method in brief: as §3
NCI-H292 [25] = assay: Cytotoxicity against human NCI-H292 cells at 1.25 ug/mL after 72 hrs by MTT assay; settings: NCI-H292, 72 h, read-out: GI
Method in brief: (§4)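 MTT antiproliferative assay. Cells were diluted to 10⁵ cells/mL in 96-well plates and preincubated for 24 h at 37 °C in humid 5% CO₂. Compounds or vincristine (reference) were then added. Formazan was dissolved and OD read at 540 nm, compared with medium-only control cells. Run in triplicate.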

HEp-2 [26] = assay: Cytotoxicity against human Hep2 cells at 1.25 ug/mL after 72 hrs by MTT assay; settings: HEp-2, 72 h, read-out: GI; method in brief: as §4
HEp-2 [27] = assay: Cytotoxicity against human Hep2 cells at 10 ug/mL after 72 hrs by MTT assay; settings: HEp-2, 72 h, read-out: GI; method in brief: as §4
NCI-H292 [28] = assay: Cytotoxicity against human NCI-H292 cells at 5 ug/mL after 72 hrs by MTT assay; settings: NCI-H292, 72 h, read-out: GI; method in brief: as §4
NCI-H292 [29] = assay: Cytotoxicity against human NCI-H292 cells at 10 ug/mL after 72 hrs by MTT assay; settings: NCI-H292, 72 h, read-out: GI; method in brief: as §4
HEp-2 [30] = assay: Cytotoxicity against human Hep2 cells at 5 ug/mL after 72 hrs by MTT assay; settings: HEp-2, 72 h, read-out: GI; method in brief: as §4
NCI-H292 [31] = assay: Cytotoxicity against human NCI-H292 cells at 2.5 ug/mL after 72 hrs by MTT assay; settings: NCI-H292, 72 h, read-out: GI; method in brief: as §4

SMILES | MIC (Enterococcus faecalis [1]) | zone of inhibition at 300 µg/disc (Pseudomonas aeruginosa) | zone of inhibition at 300 µg/disc (Staphylococcus aureus [2]) | MIC (Candida albicans [3]) | zone of inhibition at 300 µg/disc (Escherichia coli) | MIC (Bacillus subtilis [4]) | MIC (Staphylococcus aureus [5]) | MIC (Staphylococcus aureus [6]) | zone of inhibition at 300 µg/disc [7] | MIC (Staphylococcus aureus [8]) | zone of inhibition at 300 µg/disc (Micrococcus luteus [9]) | MIC (Enterococcus faecalis [10]) | zone of inhibition at 300 µg/disc (Bacillus subtilis [11]) | MIC (Staphylococcus [12]) | MIC (Staphylococcus aureus [13]) | MIC (Enterococcus faecalis [14]) | MIC (Staphylococcus aureus [15]) | zone of inhibition at 300 µg/disc (Enterococcus faecalis [16]) | zone of inhibition at 300 µg/disc (Serratia marcescens) | MIC (Staphylococcus aureus [17]) | other results
O=C1NC(=S)CS1 | 64 µg/mL (≈ 480 µM) | < 7 mm | 19 mm | 8 µg/mL (≈ 60.1 µM) | < 7 mm | 4 µg/mL (≈ 30 µM) | 32 µg/mL (≈ 240 µM) | 32 µg/mL (≈ 240 µM) | 18 mm | 32 µg/mL (≈ 240 µM) | 26 mm | 32 µg/mL (≈ 240 µM) | 21 mm | 64 µg/mL (≈ 480 µM) | 8 µg/mL (≈ 60.1 µM) | 32 µg/mL (≈ 240 µM) | 32 µg/mL (≈ 240 µM) | 22 mm | < 7 mm | 64 µg/mL (≈ 480 µM) | MIC (Staphylococcus aureus [18]): 32 µg/mL (≈ 240 µM); MIC (Enterococcus faecalis [19]): 32 µg/mL (≈ 240 µM); zone of inhibition at 300 µg/disc (Candida albicans [20]): 19 mm; MIC [21]: 32 µg/mL (≈ 240 µM); MIC (Micrococcus luteus [22]): 4 µg/mL (≈ 30 µM); MIC (Staphylococcus [23]): 64 µg/mL (≈ 480 µM); MIC (Enterococcus faecalis [24]): 32 µg/mL (≈ 240 µM)
O=C1NC(=S)/C(=C/c2ccc(Cl)cc2)S1 | 32 µg/mL (≈ 125 µM) | < 7 mm | 27 mm | 64 µg/mL (≈ 250 µM) | < 7 mm | 16 µg/mL (≈ 62.6 µM) | 8 µg/mL (≈ 31.3 µM) | 2 µg/mL (≈ 7.82 µM) | 20 mm | 2 µg/mL (≈ 7.82 µM) | 25 mm | 16 µg/mL (≈ 62.6 µM) | 22 mm | 4 µg/mL (≈ 15.6 µM) | 4 µg/mL (≈ 15.6 µM) | 16 µg/mL (≈ 62.6 µM) | 2 µg/mL (≈ 7.82 µM) | 17 mm | < 7 mm | 2 µg/mL (≈ 7.82 µM) | inhibition of growth at 1.25 µg/mL (NCI-H292 [25]): 10%; inhibition of growth at 1.25 µg/mL (HEp-2 [26]): 0.92%; inhibition of growth at 10 µg/mL (HEp-2 [27]): 22.2%; inhibition of growth at 5 µg/mL (NCI-H292 [28]): 35.8%; MIC (Staphylococcus aureus [18]): 2 µg/mL (≈ 7.82 µM); inhibition of growth at 10 µg/mL (NCI-H292 [29]): 41.4%; MIC (Enterococcus faecalis [19]): 16 µg/mL (≈ 62.6 µM); zone of inhibition at 300 µg/disc (Candida albicans [20]): 12 mm; MIC [21]: 32 µg/mL (≈ 125 µM); inhibition of growth at 5 µg/mL (HEp-2 [30]): 16.1%; MIC (Micrococcus luteus [22]): 32 µg/mL (≈ 125 µM); MIC (Staphylococcus [23]): 4 µg/mL (≈ 15.6 µM); MIC (Enterococcus faecalis [24]): 16 µg/mL (≈ 62.6 µM); inhibition of growth at 2.5 µg/mL (NCI-H292 [31]): 28.6%
